Measurements taken from ChEMBL document CHEMBL1122933, “Drug glycosides: potential prodrugs for colon-specific drug delivery” (J Med Chem, 1985).

Experiments:
Rattus norvegicus [1] = organism: Rattus norvegicus; assay: Total activity of the entire contents of stomach segment in rat intestine; type: functional
Method in brief: (§1)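 Contents of each rat GI segment (stomach, proximal small intestine, distal small intestine, cecum) were pooled from four animals, weighed wet, diluted in cold 0.01 M phosphate buffer pH 7.0, and homogenized. Homogenate was incubated with 1.0 mM glycoside at 37 °C with shaking for up to 30 min. Aliquots were MeOH-quenched, centrifuged and analysed by HPLC for released aglycon.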

Rattus norvegicus [2] = organism: Rattus norvegicus; assay: Total activity of the entire contents of DSI segment in rat intestine; type: functional; method in brief: as §1
Rattus norvegicus [3] = organism: Rattus norvegicus; assay: Total activity of the entire contents of cecum segment in rat intestine; type: functional; method in brief: as §1
Rattus norvegicus [4] = organism: Rattus norvegicus; assay: Specific activity of the cecum segment in rat intestine; type: functional; method in brief: as §1
Rattus norvegicus [5] = organism: Rattus norvegicus; assay: Vmax value was determined in homogenates of pooled cecal contents in rats; type: ADME
Method in brief: (§2)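 Cecal contents from four rats pooled, weighed wet, diluted in 0.01 M phosphate pH 7.0 and homogenized. Reactions were run in duplicate at 37 °C for 15 min across substrate ranges spanning apparent KM. For p-nitrophenyl glycosides: 56-1000 substrate, NaOH stop, A403. For steroid glycosides: 0.5-48 substrate, MeOH quench, HPLC. KM(app) and Vmax (per g wet weight) came from Eadie-Hofstee plots.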

Rattus norvegicus [6] = organism: Rattus norvegicus; assay: Specific activity of the DSI segment in rat intestine; type: functional; method in brief: as §1
Rattus norvegicus [7] = organism: Rattus norvegicus; assay: Specific activity of the stomach segment in rat intestine; type: functional; method in brief: as §1
[8] = Km(app) value was determined in homogenates of pooled cecal contents in rats; type: ADME; settings: rat, read-out: Km app; method in brief: as §2
Rattus norvegicus [9] = organism: Rattus norvegicus; assay: Total activity of the entire contents of PSI segment in rat intestine; type: functional; method in brief: as §1
[10] = Partition coefficient (logP); type: physicochemical; settings: octanol/water
Rattus norvegicus [11] = organism: Rattus norvegicus; assay: Specific activity of the PSI segment in rat intestine; type: functional; set-up: unit not given here; method in brief: as §1

SMILES | Total activity (Rattus norvegicus [1]) | Total activity (Rattus norvegicus [2]) | Total activity (Rattus norvegicus [3]) | Specific activity (Rattus norvegicus [4]) | Vmax (Rattus norvegicus [5]) | Specific activity (Rattus norvegicus [6]) | Specific activity (Rattus norvegicus [7]) | Km [8] | Total activity (Rattus norvegicus [9]) | logP [10] | Specific activity (Rattus norvegicus [11])
CC1CC2C3CCC4=CC(=O)C=CC4(C)[C@@]3(F)C(O)CC2(C)[C@@]1(O)C(=O)CO[C@@H]1O[C@@H](CO)[C@@H](O)[C@H](O)[C@H]1O (some centres not stated) | 0.004 µM/min | 0.41 µM/min | 6.5 µM/min | 322 nM/min | 3.9 µM/min/g | 29.3 nM/min | 2 nM/min | 13.3 µM | 0.004 µM/min | – | –
CC12CCC(=O)C=C1CCC1C2C(O)CC2(C)C1CC[C@]2(O)C(=O)CO[C@@H]1O[C@@H](CO)[C@@H](O)[C@H](O)[C@H]1O (some centres not stated) | 0.02 µM/min | 1.6 µM/min | 11.9 µM/min | 592 nM/min | 20.6 µM/min/g | 110 nM/min | 12.5 nM/min | 33.3 µM | 0.02 µM/min | 0.15 | 42.5
O=[N+]([O-])c1ccc(O[C@@H]2O[C@H](CO)[C@@H](O)[C@H](O)[C@H]2O)cc1 | 0.08 µM/min | 0.65 µM/min | 9.1 µM/min | 454 nM/min | 697 µM/min/g | 86.6 nM/min | 72.2 nM/min | 360 µM | 0.15 µM/min | – | –
CC12CCC(=O)C=C1CCC1C3CC[C@](O)(C(=O)CO[C@H]4O[C@H](CO)[C@@H](O)[C@H](O)[C@H]4O)C3(C)CC(O)[C@@]12F (some centres not stated) | 0.01 µM/min | 0.8 µM/min | 12.9 µM/min | 642 nM/min | 2.2 µM/min/g | 56.7 nM/min | 7 nM/min | 2.5 µM | 0.01 µM/min | 0.25 | 12.5
CC12CCC(=O)C=C1CCC1C2C(O)CC2(C)C1CC[C@]2(O)C(=O)CO[C@@H]1O[C@H](CO)[C@@H](O)[C@H](O)[C@H]1O (some centres not stated) | 0.09 µM/min | 0.7 µM/min | 0.76 µM/min | 30.5 nM/min | 2.6 µM/min/g | 39.2 nM/min | 5.5 nM/min | 5.7 µM | 0.1 µM/min | 0.44 | 15.9
O=[N+]([O-])c1ccc(O[C@@H]2O[C@H](CO)[C@H](O)[C@H](O)[C@H]2O)cc1 | 0.7 µM/min | 3.6 µM/min | 30.8 µM/min | 1620 nM/min | 1233 µM/min/g | 425 nM/min | 57.8 nM/min | 166 µM | 0.2 µM/min | – | –
CC1CC2C3CCC4=CC(=O)C=CC4(C)[C@@]3(F)C(O)CC2(C)[C@@]1(O)C(=O)CO[C@@H]1O[C@H](CO)[C@@H](O)[C@H](O)[C@H]1O (some centres not stated) | 0.12 µM/min | 0.34 µM/min | 3.5 µM/min | 141 nM/min | 10.2 µM/min/g | 19.3 nM/min | 6.8 nM/min | 16.7 µM | 0.07 µM/min | – | –
C[C@]12C=CC(=O)C=C1CC[C@@H]1[C@@H]2C(O)C[C@@]2(C)[C@H]1CC[C@]2(O)C(=O)CO[C@@H]1O[C@H](CO)[C@@H](O)[C@H](O)[C@H]1O (some centres not stated) | 0.12 µM/min | 1 µM/min | 6.6 µM/min | 265 nM/min | 2.6 µM/min/g | 56.8 nM/min | 6.8 nM/min | 4.5 µM | 0.07 µM/min | 0.27 | 12.2
C[C@]12C=CC(=O)C=C1CC[C@@H]1[C@@H]2C(O)C[C@@]2(C)[C@H]1CC[C@]2(O)C(=O)CO[C@@H]1O[C@@H](CO)[C@@H](O)[C@H](O)[C@H]1O (some centres not stated) | 0.19 µM/min | 1.72 µM/min | 13 µM/min | 665 nM/min | 10.3 µM/min/g | 122 nM/min | 12.1 nM/min | 20 µM | 0.23 µM/min | 0.11 | 49.3
C[C@]12C=CC(=O)C=C1CC[C@@H]1[C@@H]2[C@@H](O)C[C@@]2(C)[C@H]1CC[C@]2(O)C(=O)CO[C@@H]1O[C@H](CO)[C@@H](O[C@@H]2O[C@H](CO)[C@@H](O)[C@H](O)[C@H]2O)[C@H](O)[C@H]1O | 0.01 µM/min | 0.64 µM/min | 2.2 µM/min | 109 nM/min | – | 32.5 nM/min | 7.5 nM/min | – | 0.11 µM/min | -0.56 | 26
CC12CCC(=O)C=C1CCC1C3CC[C@](O)(C(=O)CO[C@H]4O[C@@H](CO)[C@@H](O)[C@H](O)[C@H]4O)C3(C)CC(O)[C@@]12F (some centres not stated) | 0.14 µM/min | 0.43 µM/min | 1.4 µM/min | 49 nM/min | 2.4 µM/min/g | 33 nM/min | 7.7 nM/min | 4.4 µM | 0.08 µM/min | 0.84 | 12.3
O=[N+]([O-])c1ccc(O[C@@H]2O[C@H](CO)[C@@H](O[C@@H]3O[C@H](CO)[C@@H](O)[C@H](O)[C@H]3O)[C@H](O)[C@H]2O)cc1 | 0.35 µM/min | 0.25 µM/min | 2.6 µM/min | 96.5 nM/min | – | 26 nM/min | 34.2 nM/min | – | 0.05 µM/min | – | –
CC12CCC(=O)C=C1CCC1C3CC[C@](O)(C(=O)CO)C3(C)CC(O)[C@@]12F (some centres not stated) | – | – | – | – | – | – | – | – | – | 1.73 | –
C[C@@H]1C[C@H]2[C@@H]3CCC4=CC(=O)C=C[C@]4(C)[C@@]3(F)[C@@H](O)C[C@]2(C)[C@@]1(O)C(=O)CO [DEXAMETHASONE] | – | – | – | – | – | – | – | – | – | 1.72 | –
C[C@]12CCC(=O)C=C1CC[C@@H]1[C@@H]2[C@@H](O)C[C@@]2(C)[C@H]1CC[C@]2(O)C(=O)CO [HYDROCORTISONE] | – | – | – | – | – | – | – | – | – | 1.54 | –
C[C@]12C=CC(=O)C=C1CC[C@@H]1[C@@H]2[C@@H](O)C[C@@]2(C)[C@H]1CC[C@]2(O)C(=O)CO [PREDNISOLONE] | – | – | – | – | – | – | – | – | – | 1.55 | –
